Results published in ChEMBL document CHEMBL3877270, “Biological and structural studies of phosphonium 'masked thiolate' compounds” (Eur J Med Chem, 2017).

What was measured:
[1] = Cytotoxicity against human PC3 cells measured at 72 hrs post dose by Celltiter-Glo luminescent cell viability assay; type: functional, cell-based; conditions: PC-3, 72 h
In short: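 PC3 cells (ATCC; DMEM GlutaMAX high glucose, 10% heat-inactivated FBS, pen/strep, 37 °C, 5% CO2) seeded 10,000/well, adhered overnight, then exposed 0–1000 µM for 24, 48, 72 h. Viability by CellTiter-Glo ATP luminescence after 30 min room-temperature equilibration. Vehicle controls at 0.1–0.001% DMSO. Quadruplicate wells, 3 independent experiments (n = 12). Normalised to control; IC50 from curve fit.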

[2] = Drug uptake in rat C6 cells at 10 uM measured after 10 to 90 mins by MALDI-TOF-MS analysis relative to tetraphenylphosphonium cation; type: ADME, cell-based; conditions: c6, 10 µM
[3] = Drug uptake in human PC3 cells measured after 90 mins by MALDI-TOF-MS analysis; type: ADME, cell-based; conditions: pc-3, 1.5 h
In short: (§1)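 Trypsinised PC3 cells washed in PBS, resuspended in low-K+ HEPES buffer pH 7.4, 0.5×10^6 cells incubated with compound at 5 µM final, 37 °C, 0–120 min. Cells washed in cold PBS, lysed in cold water, lysate spiked with tetraphenylphosphonium bromide internal standard, α-CHCA matrix, positive-ion MALDI-TOF-MS. Amount from calibration curve built in PC3 lysate; triplicate analyses, three independent experiments.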

[4] = Aqueous solubility of the compound; type: physicochemical; conditions: buffer
[5] = Drug uptake in human PC3 cells measured after 10 mins by MALDI-TOF-MS analysis; type: ADME, cell-based; conditions: pc-3, 10 min; in short: as §1
[6] = Drug uptake in human PC3 cells measured after 30 mins by MALDI-TOF-MS analysis; type: ADME, cell-based; conditions: pc-3, 0.5 h; in short: as §1

Row | Structure (SMILES) | IC50 [1] [µM] | solubility [4] | also measured
1 | Cc1ccc(-c2nc([P+](c3ccccc3)(c3ccccc3)c3ccccc3)c[se]2)cc1 | 0.4 |  | 
2 | Fc1ccc([P+](c2ccccc2)(c2ccccc2)c2ccccc2)cc1 [BFPET] |  |  | Drug uptake [2]: 80%
3 | CC(=O)SCCC[P+](c1ccc(F)cc1)(c1ccc(F)cc1)c1ccc(F)cc1.[Br-] | 252 | Soluble | Drug uptake [3]: Active
4 | C/C(N)=C/[P+](c1ccccc1)(c1ccccc1)c1ccccc1 | 8 |  | 
5 | CC(=O)SCCC[P+](c1ccccc1)(c1ccccc1)c1ccccc1.[Br-] | 67 | Soluble | Drug uptake [5]: Active; Drug uptake [6]: Active
